Data set [1] concerns the target T1, Vent(exo−) DNA polymerase (Thermococcus litoralis, UniProt P30317, D141A/E143A).
T1 sequence (P30317 with tags, fused parts or gaps D141A/E143A): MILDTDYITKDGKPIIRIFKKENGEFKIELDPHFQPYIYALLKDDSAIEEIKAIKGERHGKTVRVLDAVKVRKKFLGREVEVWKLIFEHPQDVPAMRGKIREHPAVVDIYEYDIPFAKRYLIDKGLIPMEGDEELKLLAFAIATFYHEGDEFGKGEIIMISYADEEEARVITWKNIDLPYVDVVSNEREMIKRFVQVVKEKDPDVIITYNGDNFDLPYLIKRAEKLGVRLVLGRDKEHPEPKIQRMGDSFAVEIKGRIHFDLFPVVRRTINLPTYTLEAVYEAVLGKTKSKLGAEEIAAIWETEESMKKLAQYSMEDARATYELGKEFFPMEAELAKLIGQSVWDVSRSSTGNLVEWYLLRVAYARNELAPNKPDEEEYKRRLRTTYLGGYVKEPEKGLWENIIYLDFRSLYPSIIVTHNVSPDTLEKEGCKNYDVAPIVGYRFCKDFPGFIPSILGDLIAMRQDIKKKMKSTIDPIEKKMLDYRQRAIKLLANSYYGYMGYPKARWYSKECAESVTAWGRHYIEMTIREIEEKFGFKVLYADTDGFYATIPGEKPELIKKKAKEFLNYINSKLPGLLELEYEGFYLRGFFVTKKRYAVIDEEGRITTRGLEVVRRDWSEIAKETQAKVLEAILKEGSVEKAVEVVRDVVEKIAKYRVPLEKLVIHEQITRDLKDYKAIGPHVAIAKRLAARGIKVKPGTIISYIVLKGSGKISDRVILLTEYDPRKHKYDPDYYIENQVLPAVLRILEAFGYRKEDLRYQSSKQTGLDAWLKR
The conditions noted are these: screening with eight different DNA polymerases; cited from earlier work.

Data set [2] in a line: UV deprotection studies of 5′-O-TBS derivatives. Type of data set: physicochemical. The conditions noted are these: for DT1/2 (deprotection half-life time) at 302 nm / DT1/2 (deprotection half-life time) at 365 nm: 1 mM in methanol, 0.5 mW transilluminator, triplicate. In a few lines:
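The test compound, in methanol at 1 mM in a scintillation vial, was irradiated with a 0.5 mW transilluminator at 302 or 365 nm. Aliquots taken at time intervals went to reverse-phase HPLC to follow loss of starting material and appearance of the deprotected product (loss of the 2-nitrobenzyl group). DT1/2 is the time at 50% deprotection, read from kinetic plots. Each compound was run in triplicate.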

The target of data set [3] is T2, Bst DNA polymerase (Geobacillus stearothermophilus, UniProt P52026).
T2 sequence (P52026 289-876 limits assumed): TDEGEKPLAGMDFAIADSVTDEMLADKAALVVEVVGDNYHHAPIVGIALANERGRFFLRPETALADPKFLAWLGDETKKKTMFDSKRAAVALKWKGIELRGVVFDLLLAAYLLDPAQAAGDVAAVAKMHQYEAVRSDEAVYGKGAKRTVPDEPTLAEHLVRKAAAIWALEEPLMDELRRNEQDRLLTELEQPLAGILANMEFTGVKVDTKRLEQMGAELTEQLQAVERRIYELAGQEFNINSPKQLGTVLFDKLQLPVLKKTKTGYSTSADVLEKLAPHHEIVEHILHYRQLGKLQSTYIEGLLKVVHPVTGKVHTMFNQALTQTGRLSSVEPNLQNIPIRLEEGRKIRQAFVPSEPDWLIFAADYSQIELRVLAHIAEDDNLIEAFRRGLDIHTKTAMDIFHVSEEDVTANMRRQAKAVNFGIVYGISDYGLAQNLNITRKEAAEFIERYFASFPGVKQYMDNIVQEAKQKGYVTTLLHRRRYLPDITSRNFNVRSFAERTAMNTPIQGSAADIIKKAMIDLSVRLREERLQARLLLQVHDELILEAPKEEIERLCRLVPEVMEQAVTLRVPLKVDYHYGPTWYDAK
The data set can be described thus: Oligonucleotide template assay. The conditions noted are these: for Incorporation: Bst, five-base poly-thymidine template, high concentrations (100 μM). Type of data set: biochemical, Bacillus stearothermophilus.

Data set [4] has as its target T3, DeepVent(exo−) DNA polymerase (Pyrococcus sp. GB-D, UniProt Q51334, D141A/E143A).
T3 sequence (Q51334 with tags, fused parts or gaps D141A/E143A): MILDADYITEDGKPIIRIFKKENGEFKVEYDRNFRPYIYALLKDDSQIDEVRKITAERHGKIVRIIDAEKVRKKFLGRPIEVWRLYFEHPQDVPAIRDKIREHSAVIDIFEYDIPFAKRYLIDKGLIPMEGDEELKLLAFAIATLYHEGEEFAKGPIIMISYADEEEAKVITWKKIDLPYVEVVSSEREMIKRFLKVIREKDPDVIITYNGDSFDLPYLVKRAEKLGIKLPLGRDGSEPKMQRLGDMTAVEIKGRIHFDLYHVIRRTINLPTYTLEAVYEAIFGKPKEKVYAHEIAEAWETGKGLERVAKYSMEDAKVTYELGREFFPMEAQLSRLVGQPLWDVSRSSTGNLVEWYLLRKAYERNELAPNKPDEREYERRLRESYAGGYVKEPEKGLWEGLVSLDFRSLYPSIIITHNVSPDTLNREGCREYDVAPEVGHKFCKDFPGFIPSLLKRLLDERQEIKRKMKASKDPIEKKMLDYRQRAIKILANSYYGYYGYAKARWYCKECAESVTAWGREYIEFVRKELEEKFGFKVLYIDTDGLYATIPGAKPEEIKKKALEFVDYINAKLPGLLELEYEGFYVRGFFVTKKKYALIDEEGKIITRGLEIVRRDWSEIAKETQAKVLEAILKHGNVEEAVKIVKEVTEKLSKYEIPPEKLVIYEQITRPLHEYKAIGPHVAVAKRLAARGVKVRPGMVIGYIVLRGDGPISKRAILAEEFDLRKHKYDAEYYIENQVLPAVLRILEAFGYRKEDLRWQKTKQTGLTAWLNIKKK
The data set can be described thus: PEP. It is filed as biochemical, Pyrococcus species GB-D.

For data set [5], the target named is T2, Bst DNA polymerase. In words: PEP. Type of data set: biochemical, Bacillus stearothermophilus.
Data set [6] addresses T1, Vent(exo−) DNA polymerase. The data set can be described thus: PEP. It is filed as biochemical.

Each structure is given as a SMILES string.

Take `C=CCO[C@H]1C[C@H](n2cnc3c(N)ncnc32)O[C@@H]1COP(=O)(O)OP(=O)(O)OP(=O)(O)O` [3′-O-allyl-dATP]: the “Activity as polymerase substrate” value in data set [1] is reported as “limited activity at high micromolar concentrations”.

With `CC(C)(C)[Si](C)(C)OC[C@H]1O[C@@H](n2cnc3c(N)ncnc32)C[C@@H]1OCc1ccccc1[N+](=O)[O-]` [Compound Ib, 5’-O-tert-Butyldimethylsilyl-3’-O-(2-nitrobenzyl)-2’-deoxyadenosine], in data set [2], the “DT1/2 (deprotection half-life time) at 302 nm” value was 1 min and the “DT1/2 (deprotection half-life time) at 365 nm” value came out at 2.53 min. With `CC(C)(C)[Si](C)(C)OC[C@H]1O[C@@H](n2cnc3c(NCc4ccccc4[N+](=O)[O-])ncnc32)C[C@@H]1O` [IIIb, N^6-(2-Nitrobenzyl)-5’-O-tert-butyldimethylsilyl-2’-deoxyadenosine], in data set [2], the “DT1/2 (deprotection half-life time) at 302 nm” value was found to be 0.767 min and the “DT1/2 (deprotection half-life time) at 365 nm” value stood at 2.4 min. On to `CC(C)(C)[Si](C)(C)OC[C@H]1O[C@@H](n2cnc3c(N(Cc4ccccc4[N+](=O)[O-])Cc4ccccc4[N+](=O)[O-])ncnc32)C[C@@H]1O` [IIb, N^6, N^6-Bis-(2-nitrobenzyl)-5’-O-tert-butyldimethylsilyl-2’deoxyadenosine], for which the “Deprotection rate relative to compound Ib” value in data set [2] (faster than Ib at both deprotection wavelengths (302 and 365 nm)) is given as “approximately 3 fold”. As for `O=[N+]([O-])c1ccccc1CN(Cc1ccccc1[N+](=O)[O-])c1ncnc2c1ncn2[C@H]1C[C@H](O)[C@@H](COP(=O)(O)OP(=O)(O)OP(=O)(O)O)O1` [IIc, N^6, N^6-Bis-(2-nitrobenzyl)-2’-deoxyadenosine-5’-triphosphate], in data set [3], the “Activity by DNA polymerase incorporation assays” value is “inactive” and the Incorporation result is recorded as “did not show significant incorporation”. For `Nc1ncnc2c1ncn2[C@H]1C[C@H](OCc2ccccc2[N+](=O)[O-])[C@@H](COP(=O)(O)OP(=O)(O)OP(=O)(O)O)O1` [Ic, 3’-O-(2-Nitrobenzyl)-2’-deoxyadenosine-5’-triphosphate], in that order: “inactive” and “did not show significant incorporation”. As for `Nc1ncnc2c1ncn2[C@H]1C[C@H](O)[C@@H](COP(=O)(O)OP(=O)(O)OP(=O)(O)O)O1` [dATP, 2′-Deoxyadenosine triphosphate], the IC50 (in general, the concentration that gives 50% inhibition) in data set [4] worked out at 2.8 ± 0.2 nM; in data set [5] it was 1.2 ± 0.1 nM; in data set [6], 1.6 ± 0.2 nM.

(Values after PMC2095803 (Nucleic Acids Research, 2007).)
